Data set [1] addresses T1, Sterol regulatory element-binding protein 2 (Homo sapiens) (UniProt Q12772).
T1 sequence (whole entry): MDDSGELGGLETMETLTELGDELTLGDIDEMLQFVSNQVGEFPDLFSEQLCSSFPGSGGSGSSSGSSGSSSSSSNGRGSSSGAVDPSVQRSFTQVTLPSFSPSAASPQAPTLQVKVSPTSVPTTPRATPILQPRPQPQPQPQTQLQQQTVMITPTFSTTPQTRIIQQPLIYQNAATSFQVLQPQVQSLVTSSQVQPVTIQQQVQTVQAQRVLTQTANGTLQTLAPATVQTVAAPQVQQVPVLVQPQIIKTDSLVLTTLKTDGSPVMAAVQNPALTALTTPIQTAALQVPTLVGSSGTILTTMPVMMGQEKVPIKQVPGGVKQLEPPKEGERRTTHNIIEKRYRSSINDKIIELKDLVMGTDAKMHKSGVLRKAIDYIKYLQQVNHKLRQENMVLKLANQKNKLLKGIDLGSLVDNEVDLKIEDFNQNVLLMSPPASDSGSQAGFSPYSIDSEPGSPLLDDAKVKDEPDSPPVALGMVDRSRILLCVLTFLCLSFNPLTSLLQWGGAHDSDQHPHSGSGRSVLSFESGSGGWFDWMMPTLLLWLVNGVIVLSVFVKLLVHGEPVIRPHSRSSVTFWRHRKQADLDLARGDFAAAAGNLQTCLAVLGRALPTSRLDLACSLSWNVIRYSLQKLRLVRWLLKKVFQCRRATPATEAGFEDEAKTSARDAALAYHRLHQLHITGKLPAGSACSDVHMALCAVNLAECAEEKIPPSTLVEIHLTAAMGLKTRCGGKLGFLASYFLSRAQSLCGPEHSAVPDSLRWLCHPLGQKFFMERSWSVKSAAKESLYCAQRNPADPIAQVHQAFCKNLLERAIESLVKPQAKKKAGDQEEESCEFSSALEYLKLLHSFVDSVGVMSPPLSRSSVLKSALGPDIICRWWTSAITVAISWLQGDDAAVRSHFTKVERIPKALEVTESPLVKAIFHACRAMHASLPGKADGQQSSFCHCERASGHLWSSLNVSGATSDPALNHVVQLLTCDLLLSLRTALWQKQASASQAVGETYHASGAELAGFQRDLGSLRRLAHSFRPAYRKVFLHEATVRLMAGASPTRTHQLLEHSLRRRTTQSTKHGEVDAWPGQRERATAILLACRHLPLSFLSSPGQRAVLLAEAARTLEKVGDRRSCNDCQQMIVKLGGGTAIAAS
The data set can be described thus: Inhibition of SREBP2 in human HepG2 cells assessed as downregulation of PCSK9 mRNA expression by RT-PCR analysis. The class given is cell-based.

For data set [2], the system named is Intestine. The data set can be described thus: Drug metabolism in Sprague-Dawley rat intestine assessed as niacin linker metabolite N-(2-aminoethyl)nicotinamide formation at 300 mg/kg, qd administered through oral gavage for 7 days measured 2 hrs post last dose by LC/MS/MS analysis. The note with it: in vivo. The data set is classed as ADME, organism-based.
The next data set has as its system Mus musculus. The data set can be described thus: Inhibition of VLDL cholesterol levels in po dosed ApoE*3-Leiden mouse plasma administered for 16 weeks. The data set is classed as functional, organism-based. In short, it runs like this:
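Transgenic ApoE*3-Leiden mice on high-cholesterol Western-type diet dosed over 16 weeks; plasma PCSK9, total cholesterol, triglycerides and lipoprotein profile (VLDL, LDL) assessed at study end.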

In data set [3] the test system is Rattus norvegicus. As to the kind of experiment: Cmax in portal vein cannulated Sprague-Dawley rat assessed as N-(2-aminoethyl)nicotinamide at 30 mg/kg, po measured up to 140 mins. The data set is classed as ADME, organism-based. Particulars: in vivo. More on the design: dose 30 mg/kg, route oral. In short, it runs like this: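 Sprague Dawley rats surgically fitted with indwelling jugular vein and portal vein cannulas; oral dosing, then serial blood draws from both portal and jugular veins at 10, 20, 40 min and 1, 2, 4, 6 hr post dose; plasma analysed for parent and metabolites by LC/MS/MS.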

In data set [4] the test system is Intestine. The data set can be described thus: Drug metabolism in Sprague-Dawley rat intestine assessed as linker EPA metabolite (5Z,8Z,11Z,14Z,17Z)-N-(2-aminoethyl)icosa-5,8,11,14,17-pentaenamide formation at 300 mg/kg, qd administered through oral gavage for 7 days measured 2 hrs post last dose by LC/MS/MS analysis. The class given is ADME, organism-based. The note with it: in vivo.

Data set [5] deals with Rattus norvegicus. The data set can be described thus: Cmax in Sprague-Dawley rat assessed as nicotinuric acid at 100 mg/kg, po administered as single dose measured up to 6 hrs post dose by LC/MS/MS analysis. The data set is classed as ADME, organism-based. More on the design: dose 100 mg/kg, route oral. Particulars: in vivo. An outline of the steps: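 Single oral dose to Sprague Dawley rats; plasma collected at 0.25, 0.5, 1, 2, 4 and 6 hr; analytes in plasma quantified by LC/MS/MS.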

Data set [6] has as its target T2, Fatty-acid amide hydrolase 1 (Homo sapiens, UniProt O00519).
T2 sequence (O00519 whole entry): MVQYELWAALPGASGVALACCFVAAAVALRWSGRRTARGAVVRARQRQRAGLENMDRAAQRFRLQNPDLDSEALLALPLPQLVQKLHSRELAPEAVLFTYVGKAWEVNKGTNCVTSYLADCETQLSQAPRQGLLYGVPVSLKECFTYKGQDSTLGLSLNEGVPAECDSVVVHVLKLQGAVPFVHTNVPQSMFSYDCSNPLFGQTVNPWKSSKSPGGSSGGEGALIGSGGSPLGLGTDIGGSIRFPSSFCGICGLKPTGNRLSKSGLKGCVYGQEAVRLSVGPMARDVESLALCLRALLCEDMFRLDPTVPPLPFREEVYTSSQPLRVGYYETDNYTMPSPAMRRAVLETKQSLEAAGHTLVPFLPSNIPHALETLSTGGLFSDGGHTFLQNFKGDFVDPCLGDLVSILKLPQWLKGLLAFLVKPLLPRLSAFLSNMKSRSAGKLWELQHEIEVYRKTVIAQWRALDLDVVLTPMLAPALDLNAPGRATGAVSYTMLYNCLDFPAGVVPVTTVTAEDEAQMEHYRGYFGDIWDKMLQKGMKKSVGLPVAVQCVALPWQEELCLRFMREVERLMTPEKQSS
As to the kind of experiment: Drug metabolism assessed as human recombinant N-terminal FLAG/C-terminal His-tagged FAAH1 (32 to 579 residues)-mediated compound hydrolysis by measuring release of EPA at 25 uM by LC/MS-MS analysis. The note with it: TDE = time-dependent effect. The class given is ADME.

The nature of data set [7]: Drug uptake in Sprague-Dawley rat intestine at 300 mg/kg, qd administered through oral gavage for 7 days measured 2 hrs post last dose by LC/MS/MS analysis. The class given is ADME, organism-based. Particulars: read-out: Drug uptake.
The nature of data set [8]: Drug uptake in Sprague-Dawley rat epididymal fat at 300 mg/kg, po administered for 7 days measured 4 hrs post dose on day 7. The note with it: read-out: Drug uptake. The class given is ADME, organism-based, Epididymal fat pad. An outline of the steps:
(§1)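 Male Sprague Dawley rats, groups of 4, dosed orally at 300 mg/kg once daily for 14 days. Animals killed on days 1, 3, 7 and 14, with plasma, brain, epididymal fat, liver and muscle taken 4 hr after dosing. Parent, salicylic acid and salicyluric acid were measured.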

A short description of data set [9]: Drug uptake in Sprague-Dawley rat liver at 300 mg/kg, po administered for 7 days measured 4 hrs post dose on day 7. The class given is ADME, organism-based. The note with it: read-out: Drug uptake. In short, it runs like this: as §1
A short description of data set [10]: Drug metabolism in Sprague-Dawley rat epididymal fat assessed as salicylic acid formation at 300 mg/kg, po administered for 14 days followed by 7 day washout cycle measured on day 21. The class given is ADME, organism-based, Epididymal fat pad. Particulars: in vivo.
Another data set deals with Muscle tissue. The data set can be described thus: Drug metabolism in Sprague-Dawley rat muscle assessed as salicyluric acid formation at 300 mg/kg, po administered for 14 days followed by 7 day washout cycle measured on day 21. The data set is classed as ADME, organism-based. The note with it: in vivo.
For a further data set, the system named is Brain. The data set can be described thus: Drug metabolism in Sprague-Dawley rat brain assessed as salicylic acid formation at 300 mg/kg, po administered for 14 days followed by 7 day washout cycle measured on day 21. The class given is ADME, organism-based. Particulars: in vivo.

Data on two molecules can be found in ChEMBL document CHEMBL3785029, “Synthesis and Characterization of Fatty Acid Conjugates of Niacin and Salicylic Acid” (J Med Chem, 2016).

Each structure is given as a SMILES string. Activity calls are given as the source filed them. The calls are words filed in the database; no cut-off is given here.

Regarding `CC/C=C\C/C=C\C/C=C\C/C=C\C/C=C\CCCC(=O)NCCNC(=O)c1cccnc1`, the inhibition result in data set [1] was “Dose-dependent effect”. The Drug metabolism with Intestine [2] is given as 23899 ng/g; in the data set on Intestine [4] it was 74 ng/g; in data set [6], “tde”. The inhibition entry in the data set on Mus musculus was “Active”. Further, the maximum concentration (Cmax) in the data set with Rattus norvegicus [3] was found to be 2061 ng/mL; in the data set with Rattus norvegicus [5], 1131 ng/mL. In addition, in data set [7], the concentration at 2 h turned out to be 6750 ng/g.

For `CC/C=C\C/C=C\C/C=C\C/C=C\C/C=C\C/C=C\CCC(=O)NCCNC(=O)c1ccccc1O` [EDASALONEXENT], the values for the concentration at 4 h in data set [8] and in data set [9] were 772 ng/g and 331 ng/g, respectively. The Drug metabolism result (in [10]; with Muscle tissue; in the data set with Brain) was “metabolite_notdetected” throughout.

Broadly, the Cmax is the peak of the concentration-time curve.
